These results are taken from ChEMBL document CHEMBL4017487, “Design and Synthesis of γ- and δ-Lactam M1 Positive Allosteric Modulators (PAMs): Convulsion and Cholinergic Toxicity of an M1-Selective PAM with Weak Agonist Activity” (J Med Chem, 2017).

pEC50: −log10 of the molar value. Calls of active or inactive are those of the source. The rule behind the calls is not given here.

What is called half-life is the time in which the quantity being followed falls by half. The low end stands for fast loss, the high end for slow loss. A word on the clearance: it is a measure of how efficiently the substance is removed, as volume per time. Low values mean a low capacity for elimination, high ones a high capacity for elimination. As usually defined, the pEC50 is the EC50 on a negative log10 scale, so that one unit is a factor of ten. For orientation: NOAEL means the highest dose or exposure tested at which no adverse effect was seen.

The nature of data set [1]: Half life in rat at 2 mg/kg, po administered as single dose. The data set is classed as ADME, organism-based. To be noted: in vivo. The gist of the method: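 Rat, single oral dose of 2 mg/kg given as a suspension in 0.5% methylcellulose. Half-life taken after the oral dose.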
The nature of data set [2]: Ratio of AUC in dog brain to plasma at 0.5 mg/kg, po or 0.1 mg/kg, iv administered as single bolus dose. To be noted: read-out: Ratio AUC. The format is ADME, organism-based, Canis lupus familiaris. The method in brief: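 Brain/plasma ratio computed from AUC of total drug in brain and total drug in plasma.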
A short description of data set [3]: Ratio of unbound AUC in dog brain to plasma at 0.5 mg/kg, po or 0.1 mg/kg, iv administered as single bolus dose. The data set is classed as ADME, organism-based, Canis lupus familiaris.
Data set [4] is described as follows: Clearance in dog at 0.1 mg/kg, iv administered as single bolus dose. The data set is classed as ADME, organism-based, Canis lupus familiaris. Particulars: in vivo.
The target of data set [5] is T1, Muscarinic acetylcholine receptor M4 (Homo sapiens, UniProt P08173).
T1 sequence (P08173 whole entry): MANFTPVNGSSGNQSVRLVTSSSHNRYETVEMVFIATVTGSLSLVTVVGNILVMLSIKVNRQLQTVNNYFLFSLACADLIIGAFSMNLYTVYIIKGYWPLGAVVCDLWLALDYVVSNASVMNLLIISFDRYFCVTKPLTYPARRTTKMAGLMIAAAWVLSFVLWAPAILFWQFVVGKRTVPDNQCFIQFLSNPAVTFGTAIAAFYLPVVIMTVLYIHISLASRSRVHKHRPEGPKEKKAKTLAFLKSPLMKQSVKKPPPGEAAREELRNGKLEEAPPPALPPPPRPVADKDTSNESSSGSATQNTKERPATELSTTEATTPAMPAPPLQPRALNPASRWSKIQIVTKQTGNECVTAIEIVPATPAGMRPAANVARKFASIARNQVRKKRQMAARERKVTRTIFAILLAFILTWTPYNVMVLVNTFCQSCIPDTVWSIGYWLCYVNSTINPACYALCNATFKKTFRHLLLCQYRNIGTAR
Nature of the data set: Positive allosteric modulation of human muscarinic acetylcholine receptor M4 expressed in CHO cells assessed as increase in acetylcholine-induced cAMP accumulation up to 10 uM after 2 hrs by cAMP-Glo assay. The format is cell-based. The method in brief:
(§1)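 Recombinant functional human M2–M5 assays, each run in agonist and PAM modes at concentrations up to 10 μM.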

Data set [6] has as its target T1, Muscarinic acetylcholine receptor M4. Nature of the data set: Agonist activity at human muscarinic acetylcholine receptor M4 expressed in CHO cells assessed as increase in cAMP accumulation after 2 hrs by cAMP-Glo assay. The format is cell-based. The method in brief: as §1
Data set [7] has as its target T2, Muscarinic acetylcholine receptor M1 (Homo sapiens, UniProt P11229).
T2 sequence (P11229 whole entry): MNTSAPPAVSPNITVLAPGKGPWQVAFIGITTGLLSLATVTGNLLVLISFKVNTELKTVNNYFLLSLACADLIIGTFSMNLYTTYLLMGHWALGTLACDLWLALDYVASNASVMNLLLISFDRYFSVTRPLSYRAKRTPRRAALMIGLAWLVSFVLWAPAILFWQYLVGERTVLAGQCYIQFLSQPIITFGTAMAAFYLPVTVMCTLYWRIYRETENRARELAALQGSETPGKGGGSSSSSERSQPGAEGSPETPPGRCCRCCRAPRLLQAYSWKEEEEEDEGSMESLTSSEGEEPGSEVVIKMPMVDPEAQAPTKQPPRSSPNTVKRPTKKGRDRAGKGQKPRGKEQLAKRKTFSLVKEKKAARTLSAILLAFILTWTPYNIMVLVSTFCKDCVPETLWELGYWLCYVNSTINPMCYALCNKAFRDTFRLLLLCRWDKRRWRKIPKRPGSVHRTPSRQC
Put plainly: Agonist activity at human muscarinic acetylcholine receptor M1 expressed in CHO cells assessed as increase in calcium mobilization incubated for 10 mins by Fluo-8-AM dye based FLIPR assay. The data set is classed as cell-based. The gist of the method: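 M1 FLIPR calcium mobilization run in agonist mode (compound added without the EC20 ACh used in PAM mode). Top concentration 10 μM. EC50 values are geometric means of at least three experiments.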
In general terms: Calcium flux is commonly read through the fluorescence of an indicator in the cells.

The nature of data set [8]: Positive allosteric modulation of muscarinic acetylcholine receptor M1 in Hartley guinea pig ileum longitudinal muscle myenteric plexus assessed as increase in acetylcholine-induced tissue contraction after 10 mins in presence of donepezil. Particulars: Cavia porcellus.
The target of data set [9] is T2, Muscarinic acetylcholine receptor M1. Nature of the data set: Ratio of positive allosteric modulation of human muscarinic acetylcholine receptor M1 expressed in CHO cells assessed as increase in acetylcholine-induced calcium mobilization by measuring functional co-operativity with acetylcholine to Kb human muscarinic acetylcholine receptor M1 expressed in CHO cells assessed as increase in calcium mobilization. The data set is classed as ADME, cell-based.

In a further data set the test system is Mus musculus. Nature of the data set: Reversal of amphetamine-induced hyperlocomotion in C57BL/6 mouse assessed as decrease in total distance traveled at 0.3 to 3.2 mg/kg, sc pretreated for 30 mins followed by amphetamine dosing measured for 90 mins. The format is functional, organism-based. The method in brief: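 C57BL/6 mice, D-amphetamine-stimulated locomotor activity. Compound at 0.32, 1 and 3.2 mg/kg sc as a solution in 10/90 Cremophor/water. Plasma and brain exposures from a satellite group (N = 2/dose) at 1 h.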

The test system of data set [10] is Rattus norvegicus. Nature of the data set: Unbound Cmax in rat plasma at 1 mg/kg, po administered as single dose. Particulars: in vivo. The data set is classed as ADME, organism-based. The gist of the method:
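Rats (3/sex/dose) dosed orally once, 1 or 5 mg/kg as a 0.5% methylcellulose suspension.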

For data set [11], the system named is Rattus norvegicus. Nature of the data set: Unbound Cmax in rat plasma at 45 mg/kg, po administered as single dose. The format is ADME, organism-based. Particulars: in vivo.
The nature of data set [12]: Cholinergic toxicity in po dosed rat administered as single dose after 1 to 1.5 hrs post dose. The format is organism-based. Particulars: in vivo. The method in brief: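 Rat single oral dose escalation, 3/sex/dose. 1 and 5 mg/kg as a 0.5% methylcellulose suspension; 15 and 45 mg/kg as a nanosuspension (1.25% w/v hydroxypropyl cellulose SL, 0.05% docusate sodium in water).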

A further data set deals with Canis familiaris. Nature of the data set: Toxicity in dog assessed as ataxia at 15 mg/kg, po administered as single dose using spray dried dispersion formulation after 0.8 hrs. The data set is classed as organism-based, Canis lupus familiaris. Particulars: in vivo. The method in brief:
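Dog single oral dose escalation: 1/sex at 5 mg/kg for each formulation; 1 female at 15 mg/kg. Spray-dried dispersion: 23% drug loading with 0.5% methylcellulose and 100 mM citrate buffer. Clinical signs timed in approximate hours postdose; unbound plasma Cmax.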

A short description of data set [13]: Ratio of unbound Cmax in rat brain assessed as convulsions at 45 mg/kg, po administered as single dose to unbound brain concentration for agonist activity at muscarinic acetylcholine receptor M1 in C57BL/6 mouse assessed as required to show 2 fold increase in IP1 accumulation in striatum at 1 to 10 mg/kg, sc. The data set is classed as organism-based.

The compound `Cc1cc2c(cc1Cc1ccc(-c3cocn3)cc1)C(=O)N([C@H]1CCOC[C@@H]1O)C2` showed a half-life in data set [1] of 402 min. Also, the Kp in [2] came to 0.7. Also, the Kp uu in data set [3] was 0.3. The compound also gave a clearance in [4] of 1.7 mL/min/kg. Moreover, the figures for the Activity result (in data set [5]; with Canis familiaris) were “Not Active” and “Toxic”, respectively. Moreover, the pEC50 in data set [6] is < 5.00; in data set [7] it was ≤ 5.30; in data set [8], 7.34. In addition, the Ratio in data set [9] was 70. Also, in the data set with Mus musculus, the outcome was Active. In addition, the fCmax in the data set on Rattus norvegicus [10] is 73 nM; in the data set with Rattus norvegicus [11] it was 2.31 to 3.83 µM. In [12], this compound had an NOAEL of 15 mg/kg. Also, the selectivity ratio in [13] stood at 20.
